Assay results: ChEMBL document CHEMBL1141722, “Antioxidative and thrombolytic TMP nitrone for treatment of ischemic stroke” (2008)
Active and inactive are the calls of the source. The calls are words filed in the database; no cut-off is given here.

What was measured:
Type in all cases: functional
[1] = Antioxidant activity assessed as inhibition of ROS-induced linoleic acid peroxidation at 1 mM after 15 mins at 100 degC by modified TBARS assay relative to control
Method in brief: (§1)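 Linoleic acid (1.5% in ethanol) diluted with twofold 200 mM PBS, pH 7.4, then incubated with 2.5 mM FeSO4 (0.2 mL) and test sample at 37 °C for 30 min. The reaction was stopped with 10% TCA and 0.67% TBA, then boiled 15 min. The MDA–TBA adduct in the supernatant was read at 532 nm. % inhibition = [(A−A1)/A]×100 versus control absorbance.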

[2] = Antioxidant activity assessed as inhibition of ROS-induced linoleic acid peroxidation at 2 mM after 15 mins at 100 degC by modified TBARS assay relative to control; method in brief: as §1
[3] = Neuroprotective effect against H202-induced Sprague-Dawley rat cortical neuron injury assessed as cell viability up to 1 mM treated 30 mins before H202 challenge measured after 24 hrs by MTT assay; conditions: Cortical neurone
Method in brief: (§2)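 Cortices from 1–3-day-old Sprague–Dawley rats were digested with 0.25% […] at 37 °C, and cells were plated at 9×10^4/well in DMEM/10% FBS for 24 h plus 12 h. Drugs were added 30 min before 0.5 mM H2O2, then incubated 24 h at 37 °C, 5% CO2. Viability was measured by MTT 4 h, DMSO solubilization, A570, as % of untreated/saline control. Means ± SEM of three independent experiments.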

Platelet = assay: Inhibition of ADP-induced New Zealand rabbit platelet aggregation at 2 mM treated for 1 min prior to ADP challenge by turbidimetric method relative to control; conditions: Oryctolagus cuniculus
Method in brief: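 New Zealand rabbit blood was anticoagulated with 3.8% citrate (9:1), and PRP was taken by centrifugation. PRP was pre-warmed at 37 °C for 1 min, then drug was added to 2 mM final. After 1 min of stirring, ADP (10 µM) was added and the reaction ran 4 min. Maximum change in light transmission was recorded turbidimetrically and expressed as % of drug-free control.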

Rattus norvegicus [4] = assay: Neuroprotective effect against middle cerebral artery occlusion-induced focal cerebral ischemia in Sprague-Dawley rat assessed as reduction in infarct area at 65 mg/kg, ip administered 1 hr after MCA occlusion measured after 24 hrs of reperfusion by TTC staining relative to control; design: scale not given: the % may be the effect or the level left; conditions: route intraperitoneal
Method in brief: (§3)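 Female Sprague-Dawley rats (210–240 g) under chloral hydrate (400 mg/kg ip) underwent 2 h transient proximal MCA occlusion by intraluminal suture, then reperfusion. Drug or saline was given ip 1 h after occlusion. After 24 h of reperfusion, 2-mm brain slices were stained with 0.5% TTC for 30 min at 37 °C. Infarct area was expressed as % of total section area. Single-tail Student's t-test versus control.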

[5] = Neuroprotective effect against H202-induced Sprague-Dawley rat cortical neuron injury assessed as cell viability at 1 to 1000 uM treated 30 mins before H202 challenge measured after 24 hrs by MTT assay; conditions: Cortical neurone; method in brief: as §2
[6] = Neuroprotective effect against H202-induced Sprague-Dawley rat cortical neuron injury assessed as cell viability at 1 mM treated 30 mins before H202 challenge measured after 24 hrs by MTT assay relative to control; conditions: Cortical neurone; method in brief: as §2
Rattus norvegicus [7] = assay: Antithrombotic activity in Sprague-Dawley rat venous thrombus model assessed as inhibition of thrombus formation at 3.25 mg/kg, iv administered 2 hrs after ligation measured after 24 hrs relative to control
Rattus norvegicus [8] = assay: Neuroprotective effect against middle cerebral artery occlusion-induced focal cerebral ischemia in Sprague-Dawley rat assessed as reduction in infarct area at 80 mg/kg, ip administered 1 hr after MCA occlusion measured after 24 hrs of reperfusion by TTC staining relative to control; design: scale not given: the % may be the effect or the level left; conditions: route intraperitoneal; method in brief: as §3
[9] = Neuroprotective effect against H202-induced Sprague-Dawley rat cortical neuron injury assessed as cell viability at 100 uM treated 30 mins before H202 challenge measured after 24 hrs by MTT assay; conditions: Cortical neurone; method in brief: as §2
Rattus norvegicus [10] = assay: Neuroprotective effect against middle cerebral artery occlusion-induced focal cerebral ischemia in Sprague-Dawley rat assessed as reduction in infarct area at 62 mg/kg, ip administered 1 hr after MCA occlusion measured after 24 hrs of reperfusion by TTC staining relative to control; design: scale not given: the % may be the effect or the level left; conditions: route intraperitoneal; method in brief: as §3
Rattus norvegicus [11] = assay: Antithrombotic activity in Sprague-Dawley rat venous thrombus model assessed as inhibition of thrombus formation at 2 mg/kg, iv administered 2 hrs after ligation measured after 24 hrs relative to control
Rattus norvegicus [12] = assay: Antithrombotic activity in rat venous thrombosis model assessed as inhibition of thrombus formation at 1.2 mg/kg
Rattus norvegicus [13] = assay: Neuroprotective effect against middle cerebral artery occlusion-induced focal cerebral ischemia in Sprague-Dawley rat assessed as reduction in infarct area at 50 mg/kg, ip administered 1 hr after MCA occlusion measured after 24 hrs of reperfusion by TTC staining relative to control; design: scale not given: the % may be the effect or the level left; conditions: route intraperitoneal; method in brief: as §3

Compound | inhibition [1] [%] | inhibition [2] [%] | Activity [3] | inhibition at 2000 µM (Platelet) [%] | Activity [6] [%] | also measured
CC(C)(C)/[N+]([O-])=C/c1ccccc1 | 15.8 | 25.1 | inactive | 33.9 |  | Activity (Rattus norvegicus [4]): 31.1%
Cc1nc(C)c(/C=[N+](\[O-])C(C)(C)C)nc1C | 13.7 | 40 |  | 30 | 96 | Activity [5]: Active; inhibition in vivo at 3.25 mg/kg (Rattus norvegicus [7]): 57.6%; Activity (Rattus norvegicus [8]): 56.3%
O=C1O[C@H]([C@@H](O)CO)C(O)=C1O | 43.3 | 53.2 |  |  |  | 
CC(=O)Oc1ccccc1C(=O)O [ASPIRIN] |  |  |  | 24.8 |  | 
CC1=NN(c2ccccc2)C(=O)C1 [EDARAVONE] | 37.9 | 43.7 |  | 32.4 | 82 | Activity [9]: Active; Activity (Rattus norvegicus [10]): 52.5%
Cc1nc(C)c(C)nc1C [LIGUSTRAZINE] | 6.6 | 9 | inactive | 36.2 |  | inhibition in vivo at 2 mg/kg (Rattus norvegicus [11]): 71.2%; inhibition in vivo at 1.2 mg/kg (Rattus norvegicus [12]): 50%; Activity (Rattus norvegicus [13]): 46.3%
